Measurements published in ChEMBL document CHEMBL4002592, “Piperlongumine derived cyclic sulfonamides (sultams): Synthesis and in vitro exploration for therapeutic potential against HeLa cancer cell lines” (2017).
Counter-ions that a name gives are not always drawn.

How the values were obtained:
Assay type in all cases: functional
HeLa [1] = experiment: Cytotoxicity against human HeLa cells assessed as cell growth at 10^-5 M after 48 hrs by SRB assay relative to control; conditions: read-out: Activity
In short: (§1)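 HeLa (NCI source) kept in RPMI 1640 with 10% FBS and 2 mM L-glutamine, 37°C, 5% CO2. Cells seeded at 5,000/well, incubated overnight, then exposed 48 h to drug at final 10^-4 to 10^-7 M from 10^-2 M DMSO stock. Fixed with 10% TCA, stained with 0.4% SRB for 20 min, dye dissolved in 10 mM Tris, OD 540 nm. % growth = 100×(T–T₀)/(C–T₀). Mean of three experiments.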

HeLa [2] = experiment: Cytotoxicity against human HeLa cells assessed as cell growth at 10^-6 M after 48 hrs by SRB assay relative to control; conditions: read-out: Activity; in short: as §1
HeLa [3] = experiment: Cytotoxicity against human HeLa cells assessed as cell growth at 10^-4 M after 48 hrs by SRB assay relative to control; conditions: read-out: Activity; in short: as §1
HeLa [4] = experiment: Cytotoxicity against human HeLa cells assessed as growth inhibition after 48 hrs by SRB assay
In short: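 HeLa in RPMI 1640/10% FBS/2 mM glutamine, seeded at 5,000 cells/well overnight, then treated 48 h at final 10^-4 to 10^-7 M (DMSO stock 10^-2 M). Read by SRB: TCA fixation, 0.4% SRB stain, Tris solubilisation, OD 540 nm. Growth corrected for time-zero OD. Mean % growth plotted against molar concentration; GI50 taken as the concentration giving 50% growth inhibition.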

HeLa [5] = experiment: Cytotoxicity against human HeLa cells assessed as cell growth at 10^-7 M after 48 hrs by SRB assay relative to control; conditions: read-out: Activity; in short: as §1

| SMILES | growth at 10 µM (HeLa [1]) [%] | growth at 1 µM (HeLa [2]) [%] | growth at 100 µM (HeLa [3]) [%] | GI50 (HeLa [4]) [µM] | growth inhibition (GI) (HeLa [4]) | growth at 0.1 µM (HeLa [5]) [%] |
| --- | --- | --- | --- | --- | --- | --- |
| O=C(/C=C/c1cccc(-c2ccccc2)c1)N1CCC=CS1(=O)=O | 32.9 | 86.5 | -63 | 19.8 | Dose-dependent effect | 97.6 |
| O=C(/C=C/c1ccccc1F)N1CCC=CS1(=O)=O | 52.4 | 62.3 | -75.3 | 13.7 | Dose-dependent effect | 78.5 |
| O=C(/C=C/c1cccs1)N1CCC=CS1(=O)=O | 53.4 | 74.2 | -75.3 | 18.8 | Dose-dependent effect | 92.1 |
| O=C(/C=C/c1cccc(C(F)(F)F)c1)N1CCC=CS1(=O)=O | 34.9 | 86.3 | -64.8 | 19.6 | Dose-dependent effect | 95.5 |
| O=C(c1cccc(Cl)c1)N1CCC=CS1(=O)=O | 55.4 | 86.7 | 10.8 | 45.4 | Dose-dependent effect | 100 |
| Cc1cccc(/C=C/C(=O)N2CCC=CS2(=O)=O)c1 | 35 | 89.5 | -67.1 | 20.7 | Dose-dependent effect | 99.9 |
| O=C(/C=C/c1ccoc1)N1CCC=CS1(=O)=O | 57.7 | 80.2 | -78.1 | 20.3 | Dose-dependent effect | 92 |
| O=C(/C=C/c1c[nH]c2ccc(F)cc12)N1CCC=CS1(=O)=O | 25.3 | 87.6 | -48 | 18.8 | Dose-dependent effect | 90.4 |
| Cc1ccc(/C=C/C(=O)N2CCC=CS2(=O)=O)cc1 | 26.3 | 81.4 | -33.5 | 18.6 | Dose-dependent effect | 86.8 |
| O=C(/C=C/c1cccc(F)c1)N1CCC=CS1(=O)=O | -39.2 | 42.4 | -69 | < 0.1 | Dose-dependent effect | 96.8 |
| COc1ccc(/C=C/C(=O)N2CCC=CS2(=O)=O)cc1 | 68.1 | 83.8 | -55.3 | 24.4 | Dose-dependent effect | 84.7 |
| COc1ccccc1/C=C/C(=O)N1CCC=CS1(=O)=O | 14.6 | 35 | -80.1 | 0.1 | Dose-dependent effect | 76.7 |
| Cc1ccc(C(=O)N2CCC=CS2(=O)=O)cc1[N+](=O)[O-] | 67.6 | 93.7 | -11.2 | 39.2 | Dose-dependent effect | 97.1 |
| COc1cc(/C=C/C(=O)N2CCC=CS2(=O)=O)cc(OC)c1OC | 46.8 | 71.4 | -80.6 | 14.3 | Dose-dependent effect | 79.8 |
| COc1cccc(/C=C/C(=O)N2CCC=CS2(=O)=O)c1 | 68.7 | 92.2 | -79.7 | 23.7 | Dose-dependent effect | 90.8 |
| O=C(/C=C/c1c(Cl)nc2ccccn12)N1CCC=CS1(=O)=O | 20.6 | 59 | -78.5 | 8.2 | Dose-dependent effect | 87 |
| COc1cc(/C=C/C(=O)N2CCC=CS2(=O)=O)cc(OC)c1 | -60.1 | 32.5 | -78.4 | < 0.1 | Dose-dependent effect | 82.5 |
| COc1cccc2c1C(=O)c1c(O)c3c(c(O)c1C2=O)C[C@@](O)(C(=O)CO)C[C@@H]3O[C@H]1C[C@H](N)[C@H](O)[C@H](C)O1 [DOXORUBICIN HYDROCHLORIDE] | -84.1 | -82.9 | -84.6 | < 0.1 |  | -76.8 |
| O=C(/C=C/c1ccc(Cl)cc1)N1CCC=CS1(=O)=O | 53.5 | 80.2 | -30.5 | 26.4 | Dose-dependent effect | 90.7 |
| O=C(/C=C/c1ccc([N+](=O)[O-])cc1)N1CCC=CS1(=O)=O | 59 | 90.4 | -71.6 | 24.4 | Dose-dependent effect | 100 |
